These results are taken from ChEMBL document CHEMBL3817745, “Structure-Activity Relationship for the 4(3H)-Quinazolinone Antibacterials” (J Med Chem, 2016).

Some results are limits rather than exact numbers.

What all share (type): functional
For assay [1], the system named is Enterococcus faecium. Put plainly: Antibacterial activity against Enterococcus faecium NCTC 7171 incubated for 16 to 20 hrs by microdilution method. In short, it runs like this:
(§1)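 CLSI broth microdilution. 2-fold serial dilutions were made in cation-adjusted Mueller–Hinton broth, with 5% lysed horse blood added for Streptococcus strains, in triplicate. Inoculum 5×10^5 CFU/mL. Plates incubated 36 °C for 16–20 h. MIC taken as the lowest concentration visibly inhibiting growth.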
On the technique in general: In broth dilution the organism is exposed to a series of concentrations in liquid medium.

For assay [2], the system named is Klebsiella pneumoniae. Put plainly: Antibacterial activity against Klebsiella pneumoniae ATCC 700603 incubated for 16 to 20 hrs by microdilution method. In short, it runs like this:
as §1

Assay [3] deals with Acinetobacter baumannii. Put plainly: Antibacterial activity against Acinetobacter baumannii ATCC 17961 incubated for 16 to 20 hrs by microdilution method. The gist of the method:
as §1

Assay [4] deals with Pseudomonas aeruginosa. Put plainly: Antibacterial activity against Pseudomonas aeruginosa […] incubated for 16 to 20 hrs by microdilution method. The gist of the method:
as §1

Assay [5] has as its system Escherichia coli. Put plainly: Antibacterial activity against Escherichia coli ATCC 25922 incubated for 16 to 20 hrs by microdilution method. In short, it runs like this:
as §1

Assay [6] relates to Klebsiella aerogenes. Put plainly: Antibacterial activity against Enterobacter aerogenes ATCC 35029 incubated for 16 to 20 hrs by microdilution method. The gist of the method:
as §1

On to `N#Cc1ccc(/C=C/c2nc3ccccc3c(=O)n2-c2cccc(F)c2)cc1`, for which the MIC (as a rule, the lowest concentration that inhibits growth of the organism) in assay [1] was not below 8 µg/mL; in assay [2] it was not below 16 µg/mL; in assay [3], not below 16 µg/mL; in assay [4] it was not below 16 µg/mL; in assay [5], not below 16 µg/mL; in assay [6], not below 16 µg/mL.

As to `CC(=O)OCCCn1c(/C=C/c2ccc(C#N)cc2)nc2ccccc2c1=O`, the MIC was not below 8 µg/mL in assay [1]; not below 16 µg/mL in assay [2]; not below 16 µg/mL in assay [3]; not below 16 µg/mL in assay [4]; not below 16 µg/mL in assay [5]; not below 16 µg/mL in assay [6].

For `NC(=O)c1cccc(-n2c(/C=C/c3ccc(F)cc3)nc3ccccc3c2=O)c1`, the MIC in assay [1] was not below 8 µg/mL; in assay [2], not below 16 µg/mL; in assay [3], not below 16 µg/mL; in assay [4], not below 16 µg/mL; in assay [5] it was not below 16 µg/mL; in assay [6], not below 16 µg/mL.

On to `O=c1c2cnccc2nc(/C=C/c2ccc(Cl)cc2)n1-c1cccc(O)c1`, for which the MIC is not below 8 µg/mL in assay [1]; not below 16 µg/mL in assay [2]; not below 16 µg/mL in assay [3]; not below 16 µg/mL in assay [4]; not below 16 µg/mL in assay [5]; not below 16 µg/mL in assay [6].

For `N#Cc1ccc(/C=C/c2nc3ccccc3c(=O)n2-c2cccc(C(=O)NCCC(=O)O)c2)cc1`, the MIC in assay [1] was not below 8 µg/mL; in assay [2] it was not below 16 µg/mL; in assay [3] it was not below 16 µg/mL; in assay [4], not below 16 µg/mL; in assay [5] it was not below 16 µg/mL; in assay [6], not below 16 µg/mL.

On to `NC(=O)c1cccc(-n2c(/C=C/c3ccc(Cl)cc3)nc3ccncc3c2=O)c1`, for which the MIC in assay [1] was not below 8 µg/mL; in assay [2], not below 16 µg/mL; in assay [3], not below 16 µg/mL; in assay [4], not below 16 µg/mL; in assay [5] it was not below 16 µg/mL; in assay [6], not below 16 µg/mL.

On to `N#Cc1ccc(/C=C/c2nc3ccccc3c(=O)n2-c2cccc(C(=O)NCc3cccnc3)c2)cc1`, for which the MIC in assay [1] is not below 8 µg/mL; in assay [2], not below 16 µg/mL; in assay [3], not below 16 µg/mL; in assay [4] it was not below 16 µg/mL; in assay [5], not below 16 µg/mL; in assay [6], not below 16 µg/mL.

For `O=C(O)c1cccc(-n2c(/C=C/c3ccc(F)cc3)nc3ccncc3c2=O)c1`, the MIC in assay [1] is not below 8 µg/mL; in assay [2] it was not below 16 µg/mL; in assay [3] it was not below 16 µg/mL; in assay [4], not below 16 µg/mL; in assay [5], not below 16 µg/mL; in assay [6], not below 16 µg/mL.

For the compound `O=c1c2ccccc2nc(/C=C/C2CCCCC2)n1-c1cccc(O)c1`, the MIC is not below 8 µg/mL in assay [1]; not below 16 µg/mL in assay [2]; not below 16 µg/mL in assay [3]; not below 16 µg/mL in assay [4]; not below 16 µg/mL in assay [5]; not below 16 µg/mL in assay [6].

Consider `CC(C)Nc1cccc(-n2c(/C=C/c3ccc(C#N)cc3)nc3ccccc3c2=O)c1`, for which the minimum inhibitory concentration (MIC) in assay [1] was not below 8 µg/mL; in assay [2], not below 16 µg/mL; in assay [3], not below 16 µg/mL; in assay [4] it was not below 16 µg/mL; in assay [5], not below 16 µg/mL; in assay [6], not below 16 µg/mL.

For `O=C(O)c1cccc(-n2c(/C=C/c3ccc(F)c(F)c3)nc3ccccc3c2=O)c1`, the MIC in assay [1] is not below 8 µg/mL; in assay [2] it was not below 16 µg/mL; in assay [3], not below 16 µg/mL; in assay [4] it was not below 16 µg/mL; in assay [5], not below 16 µg/mL; in assay [6] it was not below 16 µg/mL.

With `O=C(NCCO)c1cccc(-n2c(/C=C/c3ccc(F)cc3)nc3ccccc3c2=O)c1`, the MIC in assay [1] is not below 8 µg/mL; in assay [2], not below 16 µg/mL; in assay [3], not below 16 µg/mL; in assay [4] it was not below 16 µg/mL; in assay [5], not below 16 µg/mL; in assay [6], not below 16 µg/mL.

Take `CC(=O)OCc1cccc(-n2c(/C=C/c3ccc(C#N)cc3)nc3ccccc3c2=O)c1`: the MIC was not below 8 µg/mL in assay [1]; not below 16 µg/mL in assay [2]; not below 16 µg/mL in assay [3]; not below 16 µg/mL in assay [4]; not below 16 µg/mL in assay [5]; not below 16 µg/mL in assay [6].

Regarding `COC(=O)CCNC(=O)c1cccc(-n2c(/C=C/c3ccc(C#N)cc3)nc3ccccc3c2=O)c1`, the MIC in assay [1] was not below 8 µg/mL; in assay [2], not below 16 µg/mL; in assay [3], not below 16 µg/mL; in assay [4], not below 16 µg/mL; in assay [5] it was not below 16 µg/mL; in assay [6] it was not below 16 µg/mL.

With `O=C(O)c1cccc(-n2c(/C=C/c3ccc(Cl)cc3)nc3ccncc3c2=O)c1`, the minimal inhibitory concentration (MIC) in assay [1] is not below 8 µg/mL; in assay [2] it was not below 16 µg/mL; in assay [3] it was not below 16 µg/mL; in assay [4] it was not below 16 µg/mL; in assay [5], not below 16 µg/mL; in assay [6], not below 16 µg/mL.

Turning to `Cc1ccc(/C=C/c2nc3ccccc3c(=O)n2-c2cccc(O)c2)cc1`, the MIC in assay [1] was not below 8 µg/mL; in assay [2], not below 16 µg/mL; in assay [3] it was not below 16 µg/mL; in assay [4], not below 16 µg/mL; in assay [5], not below 16 µg/mL; in assay [6], not below 16 µg/mL.

Turning to `CS(=O)(=O)c1ccc(/C=C/c2nc3ccccc3c(=O)n2-c2cccc(C(=O)O)c2)cc1`, the MIC in assay [1] was not below 8 µg/mL; in assay [2] it was not below 16 µg/mL; in assay [3], not below 16 µg/mL; in assay [4] it was not below 16 µg/mL; in assay [5] it was not below 16 µg/mL; in assay [6] it was not below 16 µg/mL.

In the case of `O=c1c2cc(Br)ccc2nc(/C=C/c2ccc([N+](=O)[O-])cc2)n1-c1cccc(O)c1`, the MIC in assay [1] was not below 8 µg/mL; in assay [2] it was not below 16 µg/mL; in assay [3], not below 16 µg/mL; in assay [4] it was not below 16 µg/mL; in assay [5], not below 16 µg/mL; in assay [6] it was not below 16 µg/mL.

Regarding `CC(=O)Oc1ccc(-n2c(/C=C/c3ccc([N+](=O)[O-])cc3)nc3ccccc3c2=O)cc1`, the MIC in assay [1] was not below 8 µg/mL; in assay [2], not below 16 µg/mL; in assay [3] it was not below 16 µg/mL; in assay [4], not below 16 µg/mL; in assay [5] it was not below 16 µg/mL; in assay [6] it was not below 16 µg/mL.

Turning to `CC(=O)OCC#Cc1ccc(/C=C/c2nc3ccccc3c(=O)n2-c2cccc(C(=O)O)c2)cc1`, the MIC is not below 8 µg/mL in assay [1]; not below 16 µg/mL in assay [2]; not below 16 µg/mL in assay [3]; not below 16 µg/mL in assay [4]; not below 16 µg/mL in assay [5]; not below 16 µg/mL in assay [6].

For the compound `CS(=O)(=O)NCc1cccc(-n2c(/C=C/c3ccc(C#N)cc3)nc3ccccc3c2=O)c1`, the MIC is not below 8 µg/mL in assay [1]; not below 16 µg/mL in assay [2]; not below 16 µg/mL in assay [3]; not below 16 µg/mL in assay [4]; not below 16 µg/mL in assay [5]; not below 16 µg/mL in assay [6].

Turning to `NC(=O)c1cccc(-n2c(/C=C/c3ccc(F)cc3)nc3ccncc3c2=O)c1`, the MIC was not below 8 µg/mL in assay [1]; not below 16 µg/mL in assay [2]; not below 16 µg/mL in assay [3]; not below 16 µg/mL in assay [4]; not below 16 µg/mL in assay [5]; not below 16 µg/mL in assay [6].

In the case of `O=c1c2cc(O)ccc2nc(/C=C/c2ccc(F)cc2)n1-c1cccc(O)c1`, the MIC is not below 8 µg/mL in assay [1]; not below 16 µg/mL in assay [2]; not below 16 µg/mL in assay [3]; not below 16 µg/mL in assay [4]; not below 16 µg/mL in assay [5]; not below 16 µg/mL in assay [6].

Take `COC(=O)Cc1ccc(/C=C/c2nc3ccccc3c(=O)n2-c2cccc(C(=O)O)c2)cc1`: the MIC in assay [1] was not below 8 µg/mL; in assay [2], not below 16 µg/mL; in assay [3] it was not below 16 µg/mL; in assay [4], not below 16 µg/mL; in assay [5], not below 16 µg/mL; in assay [6] it was not below 16 µg/mL.

With `O=C(O)c1cccc(-n2c(/C=C/c3ccc(C#CCO)cc3)nc3ccccc3c2=O)c1`, the MIC in assay [1] is not below 8 µg/mL; in assay [2] it was not below 16 µg/mL; in assay [3] it was not below 16 µg/mL; in assay [4], not below 16 µg/mL; in assay [5] it was not below 16 µg/mL; in assay [6], not below 16 µg/mL.

Turning to `O=c1c2ccccc2nc(/C=C/c2ccc([N+](=O)[O-])cc2)n1-c1ccccc1O`, the MIC in assay [1] was not below 8 µg/mL; in assay [2], not below 16 µg/mL; in assay [3] it was not below 16 µg/mL; in assay [4], not below 16 µg/mL; in assay [5], not below 16 µg/mL; in assay [6] it was not below 16 µg/mL.

Regarding `N#Cc1ccc(/C=C/c2nc3cc(N)ccc3c(=O)n2-c2cccc(C(=O)O)c2)cc1`, the MIC in assay [1] was not below 8 µg/mL; in assay [2], not below 16 µg/mL; in assay [3], not below 16 µg/mL; in assay [4], not below 16 µg/mL; in assay [5], not below 16 µg/mL; in assay [6], not below 16 µg/mL.

As to `N#Cc1ccc(/C=C/c2nc3ccccc3c(=O)n2-c2cccc(CC(=O)O)c2)cc1`, the MIC in assay [1] is not below 8 µg/mL; in assay [2], not below 16 µg/mL; in assay [3], not below 16 µg/mL; in assay [4] it was not below 16 µg/mL; in assay [5] it was not below 16 µg/mL; in assay [6], not below 16 µg/mL.

As to `N#Cc1ccc(/C=C/c2nc3ccncc3c(=O)n2-c2cccc(C(N)=O)c2)cc1`, the MIC is not below 8 µg/mL in assay [1]; not below 16 µg/mL in assay [2]; not below 16 µg/mL in assay [3]; not below 16 µg/mL in assay [4]; not below 16 µg/mL in assay [5]; not below 16 µg/mL in assay [6].

As for `O=c1c2ccccc2nc(/C=C/c2cccc(F)c2)n1-c1cccc(O)c1`, the MIC in assay [1] is not below 8 µg/mL; in assay [2], not below 16 µg/mL; in assay [3], not below 16 µg/mL; in assay [4] it was not below 16 µg/mL; in assay [5] it was not below 16 µg/mL; in assay [6], not below 16 µg/mL.

On to `COc1ncccc1CNc1cccc(-n2c(/C=C/c3ccc(C#N)cc3)nc3ccccc3c2=O)c1`, for which the MIC in assay [1] is not below 8 µg/mL; in assay [2], not below 16 µg/mL; in assay [3], not below 16 µg/mL; in assay [4] it was not below 16 µg/mL; in assay [5] it was not below 16 µg/mL; in assay [6], not below 16 µg/mL.
